Source: PubChem BioAssay (several laboratories)
MC4R antagonist: human MC4R antagonism in cAMP assay | P32245 | MC4R-expressing cells, MTII-stimulated cAMP, LANCE TR-FRET | inhibition, % at 6.5 µM | 360,000 compounds, 0.48% hits;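 active = inhibition above its plate's cutoff, the mean of tested wells on that plate plus 3 SD, cut at about 29% in these data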
Target sequence (P32245 whole entry, looked up): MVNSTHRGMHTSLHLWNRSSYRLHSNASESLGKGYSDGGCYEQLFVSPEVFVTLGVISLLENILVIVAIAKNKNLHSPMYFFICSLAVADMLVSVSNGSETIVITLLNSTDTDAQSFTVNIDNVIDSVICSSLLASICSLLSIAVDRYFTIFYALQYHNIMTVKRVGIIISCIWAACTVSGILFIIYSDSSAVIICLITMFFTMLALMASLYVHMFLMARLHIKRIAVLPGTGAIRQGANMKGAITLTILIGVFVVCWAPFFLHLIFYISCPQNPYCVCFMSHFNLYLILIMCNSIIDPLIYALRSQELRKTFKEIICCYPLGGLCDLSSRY
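System: U2OS cells stably expressing human melanocortin 4 receptor (MC4R). Reagent: Melanotan II challenge after compound preincubation. Doses: 6.5 µM. Times: 30-min compound, 1-h challenge, 1-h detection, room temperature. Measured by: TR-FRET with Eu-cAMP and labeled anti-cAMP, 671 nm. Replicates: singlicate.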
Bfl-1 A1 inh: inhibitors of the anti-apoptotic protein A1, read as caspase activation. MEF A1-2A-BIM cells, Caspase-Glo 3/7 luminescence, 3 h; percent of clofoctol response, vehicle zero. caspase activation, % (no concentration beside the values). 330,000 compounds, 0.066% hits;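 active = over half of replicate activation scores above 10%, or exactly half above 10 with the replicate mean above 10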
NALP1 inh: NALP1 inhibition | inhibition, % at 10 µM | S. cerevisiae NALP1/ASC/caspase-1 growth, X-gal OD620, 72 h | 280,000 compounds, 0.61% hits; in the data active = inhibition mostly above about 24%, no sharp cut-off; inactive = mostly below about 32%
NALP3 yeast inh: NALP3 inhibition in yeast; Yeast reconstituted NLRP3/ASC/caspase-1, beta-gal luminescence, 24 h; inhibition, % at 10 µM; 330,000 compounds, 0.39% hits; AID 2825;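 active = inhibition of 50% or more; inactive = inhibition below 50%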
TbMetRS inhib: blocks T. brucei methionyl-tRNA synthetase activity | 360,000 compounds, 0.4% hits | inhibition, % at 11.9 µM | purified T. brucei MetRS, ATP depletion, Kinase-Glo luminescence | AID 624268;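 active = inhibition above a per-plate cutoff of the control wells' mean inhibition plus 3 SD, cut at about 5.5% in these data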
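Measured by: Kinase-Glo luciferase luminescence reporting remaining unconsumed ATP. Material: purified T. brucei MetRS enzyme. Doses: 11.9 µM compound single dose, 0.9% DMSO. Medium: HEPES buffer containing pyrophosphatase, BSA, spermine, DTT. Times: 15 min preincubation, 2 h reaction, all 25 °C. Reagent: methionine, ATP and bulk E. coli tRNA.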
MC4R barr agon: human MC4R agonism via beta-arrestin; AID 540308; U2OS MC4R beta-arrestin complementation, luminescence; percent of melanotan II response, DMSO zero; 360,000 compounds, 0.98% hits; P32245; activation, % at 8.9 µM;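 active = activation above a per-plate cutoff, the mean activation of sample wells on that plate plus 3 SD, cut at about 8% in these data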
NALP3 confirm: NALP3 inhibition confirmation in yeast; inhibition, % at 10 µM; shares compounds with NALP3 yeast inh; AID 435006; 1,300 compounds, 81% hits; yeast expressing human NALP3, luminescence; in the data active = inhibition above about 48%
Casp1-ASC yeast: counter-screen for NALP3 inhibitors: yeast caspase-1-ASC | 1,000 compounds, 66% hits | AID 488784 | inhibition, % at 10 µM | yeast expressing Caspase-1-ASC, luminescence counter screen | shares compounds with NALP3 yeast inh
NALP3 yeast rt: yeast NALP3 inhibition, confirmed on retest | shares compounds with NALP3 yeast inh | yeast expressing human NALP3, luminescence read-out | inhibition, % at 10 µM | 1,000 compounds, 53% hits
Numbers stand for hits; n = inactive; x = not tested or not shown. An excerpt weighted towards active compounds, which were near 2.5% of everything screened. Rule as the data show it, unless noted: active = inhibition above about 50%; inactive = the rest.

SMILES	MC4R antagonist	Bfl-1 A1 inh	NALP1 inh	NALP3 yeast inh	TbMetRS inhib	MC4R barr agon	NALP3 confirm	Casp1-ASC yeast	NALP3 yeast rt
O=C(Nc1nc2ccccc2[nH]1)c1ccc([N+](=O)[O-])cc1	n	n	n	n	n	n	x	x	x
CCCCn1c(N)c(N(CCOC)C(=O)COC(=O)C(C)(C)Oc2ccc(Cl)cc2)c(=O)[nH]c1=O	n	n	x	n	n	n	x	x	x
O=C1CC[C@@]23CCCN2C(=O)CCCC3C1 (some centres undefined)	n	x	x	x	n	n	x	x	x
CCC(C)[C@H]1CNC(=O)C(=O)N1CCCCC1CCCCC1 (some centres undefined)	x	x	x	x	n	x	x	x	x
Cc1ccc(C(=O)Cn2cnc3ccccc3c2=O)cc1C	n	n	n	63.2	n	n	78.2	55.2	54.4
COC(=O)Cn1nc(-c2ccccc2)c2ccccc21	n	n	103.2	96.8	n	n	99.0	98.8	97.8
CC(=O)c1cccc(OCC(=O)NC2CCCCCC2)c1	n	x	x	n	n	n	x	x	x
Cc1c(C(=O)Nc2cc(F)cc(F)c2)cnn1-c1ccccc1	n	n	n	71	n	n	76	76	70
OCC(O)C1OC(c2ccco2)OC(CO)C1O (centres undefined)	n	x	x	x	n	n	x	x	x
CC(=O)N1CCN(C(=O)c2ccccc2NS(=O)(=O)c2ccc(F)cc2)CC1	n	n	x	n	n	n	x	x	x
Cc1ccc(C(=O)CSc2ncnc3ccccc23)o1	n	n	n	53.9	n	n	68.7	73.1	58.1
COc1ccc(CCNC(=O)c2cc(S(=O)(=O)N3CCCCC3)c[nH]2)cc1OC	n	n	n	n	n	n	x	x	x
CCN(CC)S(=O)(=O)c1ccc(Cl)c(C(=O)NNC(=O)c2csc(N3CCOCC3)n2)c1	n	x	x	x	n	n	x	x	x
COc1cccc(NC(=O)CN(C)C(=O)c2cc(-c3ccc(F)cc3)nc3ccccc23)c1	n	n	x	n	n	n	x	x	x
Cc1cccc(OCc2nnc(SCC(=O)NCC3CCCO3)n2C)c1 (centres undefined)	n	n	n	n	n	n	x	x	x
CCNC(=O)C1(C)CCN(C(=O)c2ccccc2OC(F)(F)F)C1 (centres undefined)	n	x	x	x	n	n	x	x	x
O=C(Nc1ccc2nsnc2c1)c1cccs1	n	n	n	n	n	n	x	x	x
O=C(Nc1ccc2c(c1)ncn2C1CCCCC1)c1ccco1	n	n	n	53	n	n	70	55	52
COCCCNC(=O)c1csc([C@H]2C[C@H](O)[C@@H](CO)O2)n1	n	x	x	x	n	n	x	x	x
CC(=O)N1N=C(c2ccc(Cl)cc2)OC1(C)C	n	n	n	71	n	n	51	52	n
CC1(C)CC(NCc2ccccc2)=CC(=S)N1	x	x	x	x	n	x	x	x	x
CN1CCN(C(=O)C2=C[C@H](C3CC3)C[C@H](OCc3ccc(CO)cc3)O2)CC1	n	n	x	n	n	n	x	x	x
Cn1c(/C=C/N(Cc2ccccc2)c2ccccc2)c([N+](=O)[O-])c(=O)n(C)c1=O	n	n	n	n	n	n	n	x	x
COC(=O)c1sccc1NC(=O)COc1cccc(C)c1	n	n	x	54	n	n	58	n	n
C=CCOc1ccc(/C=C/C(C)=N\O)cc1	n	n	n	58.8	n	n	67.5	60.3	n
SMILES	MC4R antagonist	Bfl-1 A1 inh	NALP1 inh	NALP3 yeast inh	TbMetRS inhib	MC4R barr agon	NALP3 confirm	Casp1-ASC yeast	NALP3 yeast rt
CCOC(=O)C1=C(COC(=O)/C=C/c2cccc(F)c2)NC(=O)NC1C (centres undefined)	n	n	x	n	n	n	x	x	x
Cc1ccc(S(=O)(=O)N2CCOCC2)cc1C(=O)NCc1ccccn1	n	x	x	n	n	n	x	x	x
COc1ccc2cc1Oc1ccc(cc1)C[C@H]1c3c(cc(OC)c4c3Oc3c(ccc5c3[C@H](C2)N(C)CC5)O4)CCN1C	n	n	x	69	n	n	53	57	69
CC(Oc1ccc(Br)cc1)C(=O)N(Cc1ccccc1)c1c(N)n(Cc2ccccc2)c(=O)[nH]c1=O (centres undefined)	n	x	x	x	n	n	x	x	x
O=c1cc(CSc2ccc(Cl)cc2)nc(-c2ccccn2)[nH]1	n	n	n	64	n	n	84	97	91
COc1ccc(CCNC(=O)CCC(=O)Nc2ccccc2[N+](=O)[O-])cc1OC	n	n	n	n	n	n	x	x	x
CCCCn1c(N)c(N(CCOC)C(=O)CSc2ccc([N+](=O)[O-])cc2)c(=O)[nH]c1=O	n	n	x	n	n	n	x	x	x
O=C(Nc1ccc(Cl)cc1)Nc1nnc(Cc2ccc([N+](=O)[O-])cc2)s1	n	n	n	n	n	n	x	x	x
O=C(Cn1cnc2c(NC(=O)OCc3ccccc3)ncnc21)NCc1ccccn1	n	n	x	n	n	n	x	x	x
O=C(NCCC1=CCCCC1)c1ccc([N+](=O)[O-])cc1	n	n	n	57.7	n	n	n	x	x
Cc1ccc(Nc2cc(C)nn2-c2nc(C)cc(=O)[nH]2)cc1	n	n	n	76	n	n	81	97	93
CCN1/C(=C/C=C/c2oc3ccc4ccccc4c3[n+]2CC)Oc2ccc3ccccc3c21	x	n	n	59.3	x	x	61.0	x	x
Cc1ccc(C(=O)c2coc3ccc(O)cc23)cc1	n	n	n	65.2	n	n	65.7	n	n
CCCCCCCCCCCCCCCC[n+]1ccc(C(N)=O)cc1	n	n	95.9	53.0	n	9.2	n	x	x
CC1(C)CC(=O)c2cnc(N3CCc4ccccc4C3)nc2C1	n	n	n	62	n	n	n	n	n
CCC1Nc2ncnc(N3CCN(c4ccccn4)CC3)c2N(Cc2ccc(Cl)cc2)C1=O (centres undefined)	n	n	x	50.5	n	n	59.8	n	51.6
COC(=O)c1nn(C)c(=O)[nH]c1=O	n	x	x	x	n	n	x	x	x
CCOC(=O)Cc1csc(NC(=O)c2cccs2)n1	n	n	n	n	n	n	x	x	x
Cc1cccc(NC(=O)c2ccc(-n3cccn3)c([N+](=O)[O-])c2)c1	n	n	n	n	n	n	x	x	x
O=C(c1ccc(NS(=O)(=O)c2ccc3c(c2)OCCO3)cc1)N1CCCCC1	n	n	n	n	n	n	x	x	x
CCOC(=O)CCSc1nc2c(c(C(F)(F)F)c1C#N)CCC2	n	n	n	59.7	n	n	46.9	64.3	58.7
CC(=O)Nc1sc2c(c1C(c1ccc(Cl)cc1)N1CCOCC1)CCCC2 (centres undefined)	n	n	n	n	n	n	x	x	x
COc1ccc(C(=O)NC(=S)NNC(=O)c2ccc(C)cc2)cc1	n	n	x	54.3	n	n	66.0	54.6	60.1
Cc1c(C)c2cccnc2c2ncccc12	n	n	x	78.3	n	n	85.9	96.3	85.7
FC(F)(F)c1cc(-c2ccco2)nc(NCc2cccnc2)n1	n	n	n	53.0	n	n	66.3	52.2	n
OCC1(CCc2ccccc2)CCN(Cc2ccccc2Cl)CC1	n	n	n	n	n	n	x	x	x
CCC1Nc2ncnc(N3CCN(c4ccccn4)CC3)c2N(Cc2ccc(Br)cc2)C1=O (centres undefined)	n	n	x	55.7	n	n	69.6	n	65.7
